Bioassay records: PubChem BioAssay, Sanford-Burnham Center for Chemical Genomics
Compounds with a hit are over-represented: about 1.8% of the library has one in this group of screens.
TAG inh – triacylglycerol accumulation inhibition | inhibition, % at 12.5 µM | H9c2 cells, Nile Red lipid (TAG) fluorescence; cells loaded with 200 µM oleic acid | hit rate 0.66% among 230,000;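 active = pattern-corrected inhibition of lipid staining of at least 50% with the nuclear-stain viability signal not falling by more than 50%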
697 NFkB inh – lowers PMA/ionomycin-induced NF-kB signal in 697 B cells; 697 B-cell NF-kB luciferase reporter, 16 h; AID 435022; inhibition, % at 4 µM; hit rate 0.33% among 330,000; in the data active = inhibition above about 35%
Gli-Sufu block – antagonists of Gli-Sufu signaling; inhibition, % at 5 µM; hit rate 0.74% among 340,000; Sufu-KO-LIGHT fibroblasts, Gli luciferase reporter luminescence;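 active = inhibition above about 55%, limit read from the data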
Hep lipid drop – hepatic lipid droplet formation modulation | hit rate 0.4% among 240,000 | AML12 mouse hepatocytes, oleate lipid droplets, BODIPY imaging | inhibition, % at 6.5 µM;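 active = lipid droplet intensity inhibited by at least 50%, with more than 500 cells counted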
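Material – AML12 mouse liver cells · Also added – oleate loading, 100 µM · Compound dosing – 6.5 µM single-point dosing · Times – overnight treatment with compound plus oleate · Measured by – fluorescence imaging, 20x objective, two fields per well · Read-out – percent inhibition of filter-corrected integrated lipid droplet intensity per well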
Jurkat NFkB inh – inhibitors of the PMA/ionomycin-induced NF-kB reporter in Jurkat cells; AID 435003; inhibition, % at 4 µM; hit rate 0.53% among 330,000; PMA/ionomycin-induced NF-kB luciferase reporter, luminescence; in the data active = inhibition above about 50%
hiPSC survival – increases survival of single human iPS cells; survival enhancement, % at 20 µM; AID 602274; hit rate 0.044% among 360,000; hiPSC single-cell survival, ATPlite luminescence; 100% = ROCK inhibitor wells, 0% = DMSO; in the data active = survival enhancement above about 18%;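 also: cells exposed to compounds for 16 hours before the ATP read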
Gli-Sufu confirm – confirmation of Gli-SUFU pathway antagonists. shares compounds with Gli-Sufu block. Sufu-KO-LIGHT cells, Gli luciferase reporter, luminescence. inhibition, % at 5 µM. hit rate 40% among 2,500. AID 602428;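 active = mean inhibition at 5 µM reaching about 45%, limit read from the data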
SufuKO cytotox – cytotoxic in Gli-SUFU antagonist counter-screen. shares compounds with Gli-Sufu block. cytotoxicity, % at 5 µM. Sufu-KO-LIGHT cells cytotoxicity, ATP luminescence. hit rate 32% among 2,500;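 active = mean cytotoxicity at 5 µM above about 25%, limit read from the data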;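 also: cells exposed to compound overnight for roughly 16 to 18 hours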
Wnt3a cs – counter-screen for Gli-SUFU antagonists: Wnt3a reporter inhibition; shares compounds with Gli-Sufu block; Wnt-LIGHT cells, Wnt3a-driven luciferase reporter, luminescence; inhibition, % at 6.25 µM; hit rate 20% among 2,500;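 active = mean inhibition above about 25%, limit read from the data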
Numbers stand for hits; - = inactive; . = no result shown.

SMILES	TAG inh	697 NFkB inh	Gli-Sufu block	Hep lipid drop	Jurkat NFkB inh	hiPSC survival	Gli-Sufu confirm	SufuKO cytotox	Wnt3a cs
CCNC(=O)/C(C#N)=C/c1c(N(Cc2ccccc2)Cc2ccccc2)nc2ccccn2c1=O	.	-	88.5	-	-	-	-	-	-
COc1cccc(C(=O)NCCN2CCN(c3ccc(Cl)cc3)CC2)c1	-	-	-	.	-	-	-	-	-
COc1ccc(C(=O)NNC(=S)NC(=O)c2ccc(F)cc2)cc1Br	-	-	-	.	-	-	.	.	.
CNC(=S)N(CCCn1ccnc1)Cc1c(F)cccc1Cl	.	-	-	-	-	-	.	.	.
COc1ccccc1-c1noc(CCCC(=O)NC2CCCC2)n1	.	-	-	-	-	-	.	.	.
CCOc1ccc(N(CC(=O)Nc2ccccc2OC)S(=O)(=O)c2ccccc2)cc1	.	-	-	-	-	-	47.1	60.1	-
COc1cccc(-c2ccc(SCC(=O)c3ccccc3)nn2)c1	-	-	55.3	-	-	-	-	-	-
Cc1ccc(C(=O)NC2CCN(Cc3ccccc3)CC2)cc1S(=O)(=O)N1CCOCC1	-	-	61	.	-	-	-	-	-
Cc1ccc(N(CC(=O)NCc2ccco2)C(=O)CCC(=O)Nc2nccs2)c(C)c1	.	-	-	-	-	-	.	.	.
CCOC(=O)c1cnc(Nc2nc3ccccc3o2)nc1CSC(=S)N(CC)CC	.	-	69.0	-	-	-	-	-	-
CC(NC(=O)CCNC(=O)c1ccccc1Cl)C1CC2CCC1C2 (stereo not drawn)	.	-	-	-	-	-	-	-	-
CCCCNCCCOc1ccc(C)cc1Br	.	-	67	-	-	-	-	-	-
CC(=O)N1CC2([N+](=O)[O-])CN(C(C)=O)CC([N+](=O)[O-])(C1)C2(C)C	-	-	-	-	-	-	.	.	.
CCOc1cc2c(cc1/C=C1/NC(=O)N(CC(=O)OC)C1=O)OCO2	-	-	-	-	-	-	.	.	.
CN(C)S(=O)(=O)NCCNc1ccc(C(F)(F)F)cc1[N+](=O)[O-]	-	-	98	-	-	-	-	-	-
Cc1ccc(C)c(N2CC(C(=O)Nc3nccs3)CC2=O)c1 (stereo not drawn)	.	-	-	-	-	-	.	.	.
Cc1ccc(CNc2nc(C)nc3sc4c(c23)CCC4)cc1	.	-	-	.	-	-	.	.	.
CCNC(=O)NC(=O)COC(=O)CCCSc1nc2ccccc2[nH]1	-	-	-	.	-	-	.	.	.
O=C(CSc1ccccc1)N1CCCC(N2CCN(c3ccccc3)CC2)C1 (stereo not drawn)	.	-	-	-	-	-	.	.	.
Brc1ccc(-c2csc(N3CCCCCC3)n2)cc1	-	-	-	-	-	-	59	-	27
CC(=O)OCC1=C(C(=O)O)N2C(=O)C(NC(=O)c3ccc(COc4ccc(Cl)cc4)o3)C2SC1 (stereo not drawn)	-	-	-	-	-	-	-	-	-
O=S(=O)(NCc1cn2ccccc2n1)c1cccs1	-	-	-	-	-	-	.	.	.
COC(=O)c1ccc(COC(=O)c2ccc(CS(=O)(=O)c3ccc(C)cc3)cc2)cc1	-	-	-	-	-	-	.	.	.
Cc1ccc(NC(=O)Cn2nc(C)c3ccccc3c2=O)cc1F	-	-	-	.	-	-	.	.	.
COCCn1c(SCCOc2ccccc2)nc2ccccc2c1=O	-	-	-	-	-	-	.	.	.
SMILES	TAG inh	697 NFkB inh	Gli-Sufu block	Hep lipid drop	Jurkat NFkB inh	hiPSC survival	Gli-Sufu confirm	SufuKO cytotox	Wnt3a cs
COc1ccccc1NS(=O)(=O)c1cccc(C(=O)NC2CCN(Cc3ccccc3)CC2)c1	-	-	-	.	-	-	57	27	-
O=C(CC(c1ccccc1)c1cc(Br)ccc1O)NCCCN1CCOCC1 (stereo not drawn)	.	-	-	-	-	-	-	-	-
CCc1ccccc1NC(=S)N=Nc1c(O)n(C)c2ccc(S(=O)(=O)N3CCOCC3)cc12	.	-	65.9	-	-	-	47.7	-	-
CCN(C1CCCCC1)S(=O)(=O)c1ccc(S(=O)(=O)NCc2ccncc2)cc1	.	-	60.1	.	-	-	50.4	30.6	55.0
Cc1ccc(C(=O)N(Nc2nc3ccccc3s2)C(=O)c2ccc(C)cc2)cc1	.	-	-	-	-	-	.	.	.
S=C(Nc1cccnc1)NC1CCCC1	.	-	59	-	-	-	-	-	-
CCN(Cc1ccccc1)Cc1ccc(OCc2ccccc2)cc1	-	-	59.0	.	-	-	-	-	-
Cc1sc(NC(=O)CSc2nnc(C(C)C)n2C)c(C#N)c1C	-	-	56	-	-	-	-	-	-
Cn1c(C(=O)NCCN2CCCCCC2)cc2c(=O)n(C)c3ccccc3c21	.	-	-	.	-	-	.	.	.
O=C(Nc1ccc(C(=O)NC2CCCCC2)cc1)c1cccnc1	-	-	55	-	-	-	-	-	-
COc1ccc(-n2c(=O)/c(=C\c3cccs3)s/c2=C(/C#N)C(=O)N2CCN(C)CC2)cc1	-	-	57	-	-	-	-	-	-
CCCn1c(N2CCN(C(=O)Nc3ccc(Cl)cc3)CC2)nc2ccccc21	-	-	-	-	-	-	.	.	.
Cc1nc([N+](=O)[O-])cn1-c1nc2ccccn2c1[N+](=O)[O-]	.	-	-	-	-	-	.	.	.
Cc1ccc(S(=O)(=O)N2CCN(C(=O)COC(=O)COc3ccccc3C(C)C)CC2)c(C)c1	-	.	-	.	.	-	.	.	.
O=C(C[C@@H]1C/C=C\C[C@H](NC(=O)OCC2c3ccccc3-c3ccccc32)C(=O)OC[C@@H]2CCCN2C1=O)N[C@H](CO)Cc1ccccc1	-	-	-	.	-	-	.	.	.
COc1ccccc1NS(=O)(=O)c1ccc(C)c(C(=O)NC2CCN(Cc3ccccc3)CC2)c1	-	-	-	.	-	-	.	.	.
COc1cccc(C(=O)Nc2cc([N+](=O)[O-])ccc2N2CCN(C)CC2)c1	.	-	-	.	-	-	-	-	-
O=C(C[C@H]1C/C=C\C[C@H](NC(=O)OCC2c3ccccc3-c3ccccc32)C(=O)OC[C@@H]2CCCN2C1=O)N[C@H](CO)Cc1ccccc1	.	-	-	.	-	-	45.8	-	-
COc1cc(C(=O)Nc2cccc(NC(=O)c3ccccc3)c2)cc(OC)c1OC	-	-	-	-	-	-	.	.	.
O=C(COC(=O)c1ccc[nH]c1=O)Nc1ccc(S(=O)(=O)N2CCCC2)cc1	-	-	-	-	-	-	.	.	.
COCCC1CCCCN1C(=O)c1cc(COc2ccc(-n3cncn3)cc2)on1 (stereo not drawn)	-	-	58	-	-	-	68	-	40
CCN(CC)CCN1CCN(c2cnc(C)cn2)CC1	-	.	.	.	.	-	.	.	.
CCC(CO)Oc1cc(NCc2ccc(C(C)(C)C)cc2)c2ncn(C(C)C)c2c1 (stereo not drawn)	-	-	58	.	-	-	48	-	30
